Assay results as given in ChEMBL document CHEMBL1139834, “Synthesis and structure-activity relationships of new benzodioxinic lactones as potential anticancer drugs” (J Med Chem, 2007).
Activity calls are given as the source filed them. The calls are words filed in the database; no cut-off is given here.

Columns and labels:
SF-268 = assay: Antitumor activity against human SF268 cell line; format: functional
Outline: (§1)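 Human tumour cell line panel. GI50 is the concentration giving 50% growth inhibition, averaged over at least two determinations. LC50 is the concentration killing 50% of cells in a […] assay.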

[1] = Effect on DNA sequence recognition assessed by DNase I footprinting assay; format: functional
HOP-92 = assay: Antitumor activity against human HOP92 cell line; format: functional; outline: as §1
OVCAR-4 = assay: Antitumor activity against human OVCAR4 cell line; format: functional; outline: as §1
OVCAR-8 = assay: Antitumor activity against human OVCAR8 cell line; format: functional; outline: as §1
SK-MEL-28 = assay: Antitumor activity against human SKMEL28 cell line; format: functional; outline: as §1
HCC 2998 = assay: Antitumor activity against human HCC2998 cell line; format: functional; settings: read-out: LC50 (the source's name); outline: as §1
HL-60 = assay: Antitumor activity against human HL60 cell line; format: functional; outline: as §1
SF-539 = assay: Antitumor activity against human SF539 cell line; format: functional; outline: as §1
ACHN = assay: Antitumor activity against human ACHN cell line; format: functional; outline: as §1
SK-MEL-5 = assay: Antitumor activity against human SKMEL5 cell line; format: functional; outline: as §1
HOP-62 = assay: Antitumor activity against human HOP62 cell line; format: functional; outline: as §1
M14 = assay: Antitumor activity against human M14 cell line; format: functional; outline: as §1
L1210 [2] = assay: Cytotoxicity against mouse L1210 cell line; format: cell-based; settings: Mus musculus, L1210
Outline: (§2)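 Cells grown at 37 °C under 5% CO2 in medium with 2 mM L-glutamine, penicillin, streptomycin and 20% heat-inactivated horse serum. Drug in DMSO (0.5% final) added to exponentially growing cells seeded at 0.8 × 10^5 cells/mL. Coulter counting in quadruplicate at 48 h (L1210) or 96 h (HT-29). IC50 from probit of % growth inhibition versus log dose; four independent runs in triplicate.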

BT-549 = assay: Antitumor activity against human BT549 cell line; format: functional; outline: as §1
UACC-257 = assay: Antitumor activity against human UACC257 cell line; format: functional
Outline: (§3)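 Human tumour cell lines from a selected panel. GI50 is the concentration giving 50% growth inhibition, averaged from at least two determinations. LC50 is the concentration killing 50% of cells in a […] assay.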

RPMI-8226 = assay: Antitumor activity against human RPMI8226 cell line; format: functional; outline: as §1
A549 = assay: Antitumor activity against human A549 cell line; format: functional; outline: as §1
SW-620 = assay: Antitumor activity against human SW620 cell line; format: functional; outline: as §3
[3] = Antitumor activity against human IGROVI cell line; format: functional; outline: as §1
EKVX = assay: Antitumor activity against human EKVX cell line; format: functional; outline: as §1
U-251 = assay: Antitumor activity against human U251 cell line; format: functional; outline: as §3
SN12C = assay: Antitumor activity against human SN12C cell line; format: functional; outline: as §1
LOX IMVI = assay: Antitumor activity against human LOX IMVI cell line; format: functional; outline: as §1
SK-MEL-2 = assay: Antitumor activity against human SKMEL2 cell line; format: functional; outline: as §1
Hs-578T = assay: Antitumor activity against human HS578T cell line; format: functional; outline: as §1
SF-295 = assay: Antitumor activity against human SF295 cell line; format: functional; outline: as §1
RXF 393 = assay: Antitumor activity against human RXF393 cell line; format: functional; outline: as §1
L1210 [4] = assay: Cell cycle arrest in mouse L1210 cell line by accumulation at 8N phase at 5 uM after 24 hrs; format: functional
Outline: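 L1210 cells in RPMI 1640 with 2 mM L-glutamine, penicillin, streptomycin and 20% heat-inactivated horse serum, 5% CO2, 37 °C, exposed to several drug concentrations. Cells fixed in 70% ethanol, washed, stained 30 min at room temperature with propidium iodide plus RNAse in PBS, then flow cytometry. Read-out is percentage of cells in each cycle phase after 24 h exposure.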

NCI/ADR-RES = assay: Antitumor activity against human NCI/ADRRES cell line; format: functional; outline: as §1
A498 = assay: Antitumor activity against human A498 cell line; format: functional; outline: as §1
NCI-H23 = assay: Antitumor activity against human NCI-H23 cell line; format: functional; outline: as §1
MDA-N = assay: Antitumor activity against human MDA-N cell line; format: functional; outline: as §1
MCF7 = assay: Antitumor activity against human MCF7 cell line; format: functional; outline: as §1
MDA-MB-231 = assay: Antitumor activity against human MDA-MB-231 cell line; format: functional; outline: as §1
NCI-H460 = assay: Antitumor activity against human NCI-H460 cell line; format: functional; outline: as §1
PC-3 = assay: Antitumor activity against human PC3 cell line; format: functional; outline: as §1
CAKI-1 = assay: Antitumor activity against human CAKI1 cell line; format: functional; outline: as §1
Homo sapiens = organism: Homo sapiens; assay: Inhibition of topoisomerase 2 assessed by DNA cleavage complex formation assay
Outline: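 Cleavage complex formed on pYRG plasmid DNA by human topoisomerase II purified from placenta. Linear DNA product quantified by densitometry relative to ellipticine.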

HT-29 [5] = assay: Cytotoxicity against human HT29 cell line; format: cell-based; outline: as §2
SNB-75 = assay: Antitumor activity against human SNB75 cell line; format: functional; settings: read-out: LC50 (the source's name); outline: as §3
CCRF-CEM = assay: Antitumor activity against human CCRF-CEM cell line; format: functional; outline: as §1
K562 = assay: Antitumor activity against human K562 cell line; format: functional; outline: as §1
HT-29 [6] = assay: Antitumor activity against human HT29 cell line; format: functional
UACC-62 = assay: Antitumor activity against human UACC62 cell line; format: functional; outline: as §3
KM12 = assay: Antitumor activity against human KM12 cell line; format: functional; outline: as §1
786-0 = assay: Antitumor activity against human 7860 cell line; format: functional; outline: as §1
HCT-15 = assay: Antitumor activity against human HCT15 cell line; format: functional; outline: as §1
[7] = read-out: LC50 (the source's name)

Structure (SMILES): CCCCc1c2c(c(C)c3c1C(=O)OC3)Oc1ccccc1O2
- GI50 (SF-268): 0.977 µM
- CC50 (SF-268; [7]): 100 µM
- Activity [1]: inactive
- GI50 (HOP-92): 5.75 µM
- CC50 (HOP-92; [7]): 100 µM
- GI50 (OVCAR-4): 1.95 µM
- CC50 (OVCAR-4; [7]): 100 µM
- GI50 (OVCAR-8): 3.55 µM
- CC50 (OVCAR-8; [7]): 100 µM
- GI50 (SK-MEL-28): 39.8 µM
- CC50 (SK-MEL-28; [7]): 100 µM
- CC50 (HCC 2998): 40 µM
- GI50 (HL-60): 0.245 µM
- CC50 (HL-60; [7]): 100 µM
- GI50 (SF-539): 0.339 µM
- CC50 (SF-539; [7]): 10 µM
- GI50 (ACHN): 3.72 µM
- CC50 (ACHN; [7]): 100 µM
- GI50 (SK-MEL-5): 0.427 µM
- CC50 (SK-MEL-5; [7]): 100 µM
- GI50 (HOP-62): 1.45 µM
- CC50 (HOP-62; [7]): 100 µM
- GI50 (M14): 0.603 µM
- CC50 (M14; [7]): 100 µM
- IC50 (L1210 [2]): 2.4 µM
- GI50 (BT-549): 21.4 µM
- CC50 (BT-549; [7]): 100 µM
- GI50 (UACC-257): 0.302 µM
- CC50 (UACC-257; [7]): 100 µM
- GI50 (RPMI-8226): 0.759 µM
- CC50 (RPMI-8226; [7]): 100 µM
- GI50 (A549): 0.603 µM
- CC50 (A549; [7]): 70 µM
- GI50 (SW-620): 0.525 µM
- CC50 (SW-620; [7]): 100 µM
- GI50 [3]: 0.282 µM
- CC50 [3, 7]: 10 µM
- GI50 (EKVX): 2.95 µM
- CC50 (EKVX; [7]): 100 µM
- GI50 (U-251): 0.525 µM
- CC50 (U-251; [7]): 40 µM
- GI50 (SN12C): 1.26 µM
- CC50 (SN12C; [7]): 100 µM
- GI50 (LOX IMVI): 1.23 µM
- CC50 (LOX IMVI; [7]): 100 µM
- GI50 (SK-MEL-2): 0.363 µM
- CC50 (SK-MEL-2; [7]): 100 µM
- GI50 (Hs-578T): 0.363 µM
- CC50 (Hs-578T; [7]): 100 µM
- GI50 (SF-295): 0.447 µM
- CC50 (SF-295; [7]): 100 µM
- GI50 (RXF 393): 0.977 µM
- CC50 (RXF 393; [7]): 100 µM
- Activity (L1210 [4]): 67%
- GI50 (NCI/ADR-RES): 0.437 µM
- CC50 (NCI/ADR-RES; [7]): 100 µM
- GI50 (A498): 0.776 µM
- CC50 (A498; [7]): 100 µM
- GI50 (NCI-H23): 2.63 µM
- CC50 (NCI-H23; [7]): 100 µM
- GI50 (MDA-N): 0.117 µM
- CC50 (MDA-N; [7]): 60 µM
- GI50 (MCF7): 1.23 µM
- CC50 (MCF7; [7]): 100 µM
- GI50 (MDA-MB-231): 2.34 µM
- CC50 (MDA-MB-231; [7]): 100 µM
- GI50 (NCI-H460): 0.372 µM
- CC50 (NCI-H460; [7]): 100 µM
- GI50 (PC-3): 0.437 µM
- CC50 (PC-3; [7]): 100 µM
- GI50 (CAKI-1): 26.3 µM
- CC50 (CAKI-1; [7]): 100 µM
- Activity (Homo sapiens): inactive
- IC50 (HT-29 [5]): 0.58 µM
- CC50 (SNB-75): 90 µM
- GI50 (CCRF-CEM): 0.501 µM
- CC50 (CCRF-CEM; [7]): 100 µM
- GI50 (K562): 0.38 µM
- CC50 (K562; [7]): 100 µM
- GI50 (HT-29 [6]): 0.331 µM
- CC50 (HT-29 [6]; [7]): 100 µM
- GI50 (UACC-62): 0.49 µM
- CC50 (UACC-62; [7]): 100 µM
- GI50 (KM12): 0.49 µM
- CC50 (KM12; [7]): 100 µM
- GI50 (786-0): 0.562 µM
- CC50 (786-0; [7]): 50 µM
- GI50 (HCT-15): 0.589 µM
- CC50 (HCT-15; [7]): 100 µM
